Data taken from ChEMBL document CHEMBL1143258, “Biphenyl amide p38 kinase inhibitors 2: Optimisation and SAR” (Bioorg Med Chem Lett, 2008).

What was measured:
Type in all cases: ADME, organism-based
[1] = Half life in Lewis rat at 1 mg/kg, iv; parameters: dose 1 mg/kg, route intravenous; conditions: in vivo
Summary of the method: (§1)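 Male Lewis rats were given a single intravenous 1 mg/kg or oral 3 mg/kg dose. Plasma levels were measured by LC-MS/MS on a 5 min formic acid water/acetonitrile gradient. Clearance, steady-state volume, terminal half-life and oral bioavailability were derived from the concentration-time profiles.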

[2] = Plasma clearance in Lewis rat at 1 mg/kg, iv; parameters: dose 1 mg/kg, route intravenous; summary of the method: as §1
[3] = Volume of distribution at steady state in Lewis rat at 1 mg/kg, iv; parameters: dose 1 mg/kg, route intravenous; conditions: in vivo, read-out: Vdss; summary of the method: as §1
[4] = Oral bioavailability in Lewis rat at 3 mg/kg; conditions: in vivo; summary of the method: as §1

`Cc1nnc(-c2ccc(C)c(-c3ccc(C(=O)NCC4CC4)cc3)c2)o1` showed a half-life [1] of 9 h, a clearance [2] of less than 10 mL/min/kg and a Vd [3] of 2 L/kg. The bioavailability [4] was 50%.
